Assay results from ChEMBL document CHEMBL1139422, “Design, synthesis and biological evaluation of novel compounds with conjugated structure as anti-tumor agents” (Bioorg Med Chem, 2008).
Activity calls are given as the source filed them. The calls are words filed in the database; no cut-off is given here.

How the values were obtained:
Histone deacetylase 4 = Histone deacetylase 4 (Homo sapiens, UniProt P56524); assay: Inhibition of human recombinant HDAC4 using Fluor de Lys as substrate by fluorimetric assay
Sequence of Histone deacetylase 4 (P56524 whole entry): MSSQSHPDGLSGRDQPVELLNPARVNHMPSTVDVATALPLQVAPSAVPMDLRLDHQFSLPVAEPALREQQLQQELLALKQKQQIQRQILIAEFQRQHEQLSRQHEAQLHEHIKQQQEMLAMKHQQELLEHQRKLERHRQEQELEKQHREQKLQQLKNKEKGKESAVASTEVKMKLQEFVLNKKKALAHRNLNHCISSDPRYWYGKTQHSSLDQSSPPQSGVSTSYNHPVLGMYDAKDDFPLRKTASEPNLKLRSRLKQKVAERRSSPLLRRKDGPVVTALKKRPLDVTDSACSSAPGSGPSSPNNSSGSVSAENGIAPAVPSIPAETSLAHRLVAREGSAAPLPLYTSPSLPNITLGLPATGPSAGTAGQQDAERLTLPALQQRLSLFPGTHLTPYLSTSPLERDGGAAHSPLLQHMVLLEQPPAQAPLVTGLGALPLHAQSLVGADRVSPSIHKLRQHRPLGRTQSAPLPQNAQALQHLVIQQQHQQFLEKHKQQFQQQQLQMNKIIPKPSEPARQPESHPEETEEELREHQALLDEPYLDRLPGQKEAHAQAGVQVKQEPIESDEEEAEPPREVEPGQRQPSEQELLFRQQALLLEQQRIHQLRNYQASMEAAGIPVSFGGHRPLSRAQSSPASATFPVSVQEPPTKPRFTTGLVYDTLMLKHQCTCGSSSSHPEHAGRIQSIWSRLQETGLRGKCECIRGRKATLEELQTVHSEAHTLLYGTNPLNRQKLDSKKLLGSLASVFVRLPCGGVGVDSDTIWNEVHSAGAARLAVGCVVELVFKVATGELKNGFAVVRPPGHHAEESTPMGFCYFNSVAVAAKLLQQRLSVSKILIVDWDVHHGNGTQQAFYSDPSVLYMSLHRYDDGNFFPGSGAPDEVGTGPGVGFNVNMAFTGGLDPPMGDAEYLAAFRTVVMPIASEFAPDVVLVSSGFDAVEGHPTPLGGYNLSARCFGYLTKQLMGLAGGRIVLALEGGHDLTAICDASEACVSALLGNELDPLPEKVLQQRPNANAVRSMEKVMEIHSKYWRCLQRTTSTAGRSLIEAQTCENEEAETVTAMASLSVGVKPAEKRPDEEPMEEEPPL
Procedure, shortened: (§1)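 Purified recombinant HDAC1 or HDAC4 was incubated with acetylated-lysine Fluor de Lys substrate, with or without inhibitor. Developer was then added to give the fluorophore, and fluorescence was read. IC50 values are means of at least three experiments. SI is IC50(HDAC1)/IC50(HDAC4).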

HepG2 = assay: Antiproliferative activity against human HepG2 cells after 48 hrs by MTT assay; type: functional, cell-based; settings: HepG2, 48 h
Procedure, shortened: (§2)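 Cells seeded at 4000/well; compounds (10 mg/mL DMSO stock, diluted in medium) added 24 h after seeding, in duplicate. Incubation 48 h at 37 °C, 5% CO2. MTT (20 µL of 5 mg/mL in PBS) then added for 4 h at 37 °C, and the signal read at 570 nm.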

A549 = assay: Antiproliferative activity against human A549 cells after 48 hrs by MTT assay; type: functional, cell-based; settings: A549, 48 h; procedure, shortened: as §2
HCT-116 = assay: Antiproliferative activity against human HCT116 cells after 48 hrs by MTT assay; type: functional, cell-based; settings: HCT-116, 48 h; procedure, shortened: as §2
Homo sapiens = species: Homo sapiens; assay: Selectivity index, ratio of IC50 for human recombinant HDAC1 to IC50 for human recombinant HDAC4; procedure, shortened: as §1
PC-3 = assay: Antiproliferative activity against human PC3 cells after 48 hrs by MTT assay; type: functional, cell-based; settings: PC-3, 48 h; procedure, shortened: as §2
Histone deacetylase 1 = Histone deacetylase 1 (Homo sapiens, UniProt Q13547); assay: Inhibition of human recombinant HDAC1 using Fluor de Lys as substrate by fluorimetric assay; procedure, shortened: as §1
Sequence of Histone deacetylase 1 (Q13547 whole entry): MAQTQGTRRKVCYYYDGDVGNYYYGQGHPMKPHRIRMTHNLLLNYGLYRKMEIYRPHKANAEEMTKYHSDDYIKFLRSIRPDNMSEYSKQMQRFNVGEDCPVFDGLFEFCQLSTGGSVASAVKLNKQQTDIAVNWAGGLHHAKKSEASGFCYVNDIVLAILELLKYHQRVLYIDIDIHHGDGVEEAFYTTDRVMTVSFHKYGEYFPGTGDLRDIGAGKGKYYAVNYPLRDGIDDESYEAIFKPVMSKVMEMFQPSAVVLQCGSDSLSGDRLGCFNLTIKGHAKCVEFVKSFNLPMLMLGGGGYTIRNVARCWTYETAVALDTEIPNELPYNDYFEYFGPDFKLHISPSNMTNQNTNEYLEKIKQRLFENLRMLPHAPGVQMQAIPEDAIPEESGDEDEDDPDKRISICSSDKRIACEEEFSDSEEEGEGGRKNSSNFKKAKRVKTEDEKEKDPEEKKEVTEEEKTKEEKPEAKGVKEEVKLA

U-937 [1] = assay: Induction of p21waf1/CIP1 expression in human U937 cells after 24 hrs by Western blot analysis; type: functional, cell-based
Procedure, shortened: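 U937 cells were treated for 24 h. Total protein extracts (50 µg) were run on a 15% polyacrylamide gel and blotted for p21 (1:500), with tubulin as the loading control.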

[2] = molecular target: T1, Protein deacetylase HDAC6 (Homo sapiens) (UniProt Q9UBN7); assay: Inhibition of HDAC6 in human U937 cells assessed as induction of alpha-tubulin acetylation after 24 hrs by Western blot analysis; type: cell-based; settings: U-937
T1 sequence (whole entry): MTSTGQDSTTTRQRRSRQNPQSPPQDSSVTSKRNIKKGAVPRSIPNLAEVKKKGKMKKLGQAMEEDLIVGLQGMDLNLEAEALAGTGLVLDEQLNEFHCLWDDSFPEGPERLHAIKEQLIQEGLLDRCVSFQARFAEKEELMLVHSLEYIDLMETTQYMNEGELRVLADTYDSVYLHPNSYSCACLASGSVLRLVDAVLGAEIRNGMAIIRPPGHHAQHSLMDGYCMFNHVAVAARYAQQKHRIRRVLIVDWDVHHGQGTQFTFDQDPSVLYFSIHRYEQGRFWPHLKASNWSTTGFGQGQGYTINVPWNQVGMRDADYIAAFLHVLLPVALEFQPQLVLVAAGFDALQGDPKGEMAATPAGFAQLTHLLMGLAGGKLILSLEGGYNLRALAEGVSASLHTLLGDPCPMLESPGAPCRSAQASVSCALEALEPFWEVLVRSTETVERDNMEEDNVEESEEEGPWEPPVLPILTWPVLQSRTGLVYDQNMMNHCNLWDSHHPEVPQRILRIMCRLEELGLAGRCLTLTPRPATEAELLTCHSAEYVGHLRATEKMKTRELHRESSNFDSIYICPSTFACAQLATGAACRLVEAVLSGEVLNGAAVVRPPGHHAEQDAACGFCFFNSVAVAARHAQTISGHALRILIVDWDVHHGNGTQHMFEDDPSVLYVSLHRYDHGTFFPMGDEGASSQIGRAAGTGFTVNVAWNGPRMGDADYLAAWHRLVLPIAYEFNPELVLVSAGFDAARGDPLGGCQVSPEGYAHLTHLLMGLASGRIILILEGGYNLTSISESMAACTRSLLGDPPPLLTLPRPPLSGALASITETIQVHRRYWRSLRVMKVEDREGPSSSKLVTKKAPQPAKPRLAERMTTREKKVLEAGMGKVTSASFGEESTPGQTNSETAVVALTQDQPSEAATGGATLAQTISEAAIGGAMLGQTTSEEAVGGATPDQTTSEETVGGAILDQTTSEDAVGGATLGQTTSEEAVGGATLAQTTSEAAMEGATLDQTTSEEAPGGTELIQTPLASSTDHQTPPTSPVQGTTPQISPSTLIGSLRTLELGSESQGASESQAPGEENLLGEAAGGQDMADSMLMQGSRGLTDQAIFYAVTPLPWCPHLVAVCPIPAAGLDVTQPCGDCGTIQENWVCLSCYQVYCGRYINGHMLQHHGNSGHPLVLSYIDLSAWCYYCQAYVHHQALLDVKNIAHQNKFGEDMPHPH
Procedure, shortened: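 U937 cells were treated for 24 h. Total protein extract (50 µg) was run on a 10% polyacrylamide gel and blotted for acetylated α-tubulin (1:500), with total ERK as the loading control.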

U-937 [3] = assay: Cell cycle arrest in human U937 cells assessed as accumulation at G1 phase at 5 uM after 24 hrs by flow cytometry; type: functional, cell-based
Procedure, shortened: (§3)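 U937 cells were grown in RPMI with 10% FCS, penicillin/streptomycin, amphotericin-B, 10 mM Hepes and 2 mM glutamine, and held at 200,000 cells/mL. Cells were treated 24 h with compounds in DMSO. 2.5×10^5 cells were resuspended in hypotonic buffer (0.1% Triton X-100, 0.1% sodium citrate, 50 µg/mL PI, RNase A) for 30 min in the dark, then analysed by flow cytometry. Values are means of independent duplicates.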

U-937 [4] = assay: Induction of apoptosis in human U937 cells assessed as caspase 3 activation at 5 uM after 24 hrs by FACS analysis; type: functional, cell-based
Procedure, shortened: (§4)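 U937 cells were grown in supplemented RPMI at 200,000 cells/mL. Compounds in DMSO were given at 5 µM for 24 h or 30 h, or at 0.5 µM for 28 h. Apoptosis was analysed by FACS. Values are means of independent duplicates.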

U-937 [5] = assay: Increase in granulocytic differentiation in human U937 cells assessed as CD11c expression at 0.5 uM after 28 hrs by FACS analysis; type: functional, cell-based
Procedure, shortened: (§5)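 U937 cells were grown in RPMI with 10% FCS, 10 mM Hepes and 2 mM glutamine at 200,000 cells/mL. Compounds in DMSO were given for 30 h (5 µM) or 28 h (0.5 µM). Cells were stained for surface antigen for 30 min at 4 °C in the dark, washed, and resuspended in PBS with propidium iodide. PI-positive cells were excluded from the FACS analysis. Values are means of independent quadruplicates.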

U-937 [6] = assay: Cell cycle arrest in human U937 cells assessed as accumulation at S phase at 5 uM after 24 hrs by flow cytometry; type: functional, cell-based; procedure, shortened: as §3
U-937 [7] = assay: Induction of monocytic differentiation in human U937 cells assessed as CD14 expression at 5 uM after 30 hrs by FACS analysis; type: functional, cell-based; procedure, shortened: as §5
U-937 [8] = assay: Increase in granulocytic differentiation in human U937 cells assessed as CD11c expression at 5 uM after 30 hrs by FACS analysis; type: functional, cell-based; procedure, shortened: as §5
U-937 [9] = assay: Induction of apoptosis in human U937 cells assessed as caspase 3 activation at 5 uM after 30 hrs by FACS analysis; type: functional, cell-based; procedure, shortened: as §4
Histone deacetylase = assay: Inhibition of human recombinant HDAC by fluorimetric assay; type: protein assay

| Structure (SMILES) | IC50 (Histone deacetylase 4) | IC50 (HepG2) | IC50 (A549) | IC50 (HCT-116) | Ratio IC50 (Homo sapiens) | IC50 (PC-3) | IC50 (Histone deacetylase 1) | Activity [2] | IC50 (Histone deacetylase) | Activity (U-937 [1]) | Activity (U-937 [3]) | Activity (U-937 [4]) | Activity (U-937 [5]) | Activity (U-937 [6]) | Activity (U-937 [7]) | Activity (U-937 [8]) | Activity (U-937 [9]) |
| --- | --- | --- | --- | --- | --- | --- | --- | --- | --- | --- | --- | --- | --- | --- | --- | --- | --- |
| O=C(/C=C/c1ccc(/C=C/C(=O)c2ccc(Cl)cc2)o1)NO | 6.03 µM | 6.74 µM | 98.1 µM | 2.01 µM | 2.6 | 1.35 µM | 15.7 µM | Active |  | Active | Active |  |  |  |  |  |  |
| O=C(NO)c1ccc(/C=C/c2ccc3c(c2)OCO3)o1 | 85.6 µM | 33.6 µM | 63.6 µM | 4.98 µM | 0.34 | 45.9 µM | 29.6 µM |  |  |  |  |  |  |  |  |  |  |
| O=C(/C=C/c1ccc(/C=C/C(=O)c2cc(Cl)ccc2Cl)o1)NO | 4.31 µM | 48.3 µM | 27.1 µM | 4.12 µM | 1.1 | 24.7 µM | 4.72 µM | Active |  | Active | Active |  |  |  |  |  |  |
| O=C(/C=C/c1ccc(/C=C/C(=O)c2ccc(Cl)cc2Cl)o1)NO | 8.19 µM | 13.5 µM | 88.1 µM | 6.73 µM | 0.5 | 16.2 µM | 4.29 µM | Active |  | Active |  | Active |  | Active |  |  |  |
| Cc1ccc(C(=O)/C=C/c2ccc(/C=C/C(=O)NO)o2)cc1 | 1.1 µM | 16 µM | 48.6 µM | 0.54 µM | 11.9 | 16 µM | 13.2 µM |  |  |  |  | Active |  | Active |  |  |  |
| CC(=O)O[C@H]1C(=O)[C@@]2(C)[C@H]([C@H](OC(=O)c3ccccc3)[C@]3(O)C[C@H](OC(=O)[C@H](O)[C@@H](NC(=O)c4ccccc4)c4ccccc4)C(C)=C1C3(C)C)[C@]1(OC(C)=O)CO[C@@H]1C[C@@H]2O [PACLITAXEL] |  | 0.62 µM | 13.1 µM |  |  | 2.73 µM |  |  |  |  |  |  |  |  |  |  |  |
| O=C(/C=C/c1ccc(/C=C/C(=O)c2cccc(Cl)c2)o1)NO | 12.9 µM | 54.5 µM | 18.9 µM | 1.51 µM | 1 | 9.6 µM | 12.6 µM | Active |  | Active | Active | Active |  |  |  |  |  |
| O=C(/C=C/c1ccc(/C=C/C(=O)c2ccc3ccccc3c2)o1)NO | 4.38 µM | 9.93 µM | 29.4 µM | 2.22 µM | 0.9 | 15.1 µM | 3.77 µM | Active | 0.63 µM | Active | Active | Active |  |  |  |  |  |
| CC(C)c1ccc(C(=O)/C=C/c2ccc(/C=C/C(=O)NO)o2)cc1 | 4.89 µM | 35.9 µM | 56.7 µM | 0.49 µM | 4.9 | 2.27 µM | 24.1 µM | Active |  | Active | Active |  |  |  |  |  |  |
| COc1ccc2cc(C(=O)/C=C/c3ccc(/C=C/C(=O)NO)o3)ccc2c1 | 4.04 µM | 6.22 µM |  | 2.06 µM | 2.7 | 36.3 µM | 11 µM | Active |  | Active |  | Active |  | Active |  |  |  |

More lines, main results first:

| IC50 (Histone deacetylase 4) | IC50 (HepG2) | IC50 (A549) | IC50 (HCT-116) | Ratio IC50 (Homo sapiens) | IC50 (PC-3) | IC50 (Histone deacetylase 1) | Activity [2] | IC50 (Histone deacetylase) | Structure (SMILES) | Activity (U-937 [1]) | Activity (U-937 [3]) | Activity (U-937 [4]) | Activity (U-937 [5]) | Activity (U-937 [6]) | Activity (U-937 [7]) | Activity (U-937 [8]) | Activity (U-937 [9]) |
| --- | --- | --- | --- | --- | --- | --- | --- | --- | --- | --- | --- | --- | --- | --- | --- | --- | --- |
| 49.3 µM | 37.2 µM | 23.6 µM | 3.39 µM | 0.51 | 39.2 µM | 25.3 µM |  |  | O=C(NO)c1ccc(/C=C/c2cccc(Cl)c2Cl)o1 |  |  |  |  |  |  |  |  |
|  | 60.1 µM |  | 27.5 µM |  | 59.1 µM |  |  |  | Nc1ccccc1NC(=O)c1ccc(CNC(=O)OCc2cccnc2)cc1 [ENTINOSTAT] |  |  |  |  |  |  |  |  |
| 7.68 µM | 12 µM |  | 2.82 µM | 2 | 40.1 µM | 15 µM | Active |  | O=C(/C=C/c1ccc(/C=C/C(=O)c2ccc(F)cc2)o1)NO | Active | Active | Active |  |  |  |  |  |
| 50.6 µM | 31.7 µM | 46.3 µM |  | 0.97 | 3.2 µM | 49.1 µM |  |  | CN(C)c1ccc(/C=C/c2ccc(C(=O)NO)o2)cc1 | Active |  |  | Active |  |  |  |  |
| 57.1 µM | 20.9 µM | 86.4 µM | 2.73 µM | 0.76 | 21.8 µM | 43.1 µM |  |  | O=C(NO)c1ccc(/C=C/c2ccc(O)cc2)o1 |  |  |  |  |  | inactive | Active | Active |
| 42.8 µM |  |  |  | 1.17 | 35.1 µM | 50.1 µM |  |  | COc1cccc(/C=C/c2ccc(C(=O)NO)o2)c1O |  |  |  |  |  |  |  |  |
| 74.2 µM | 54 µM | 79.2 µM | 5.1 µM | 0.63 | 91.3 µM | 47.1 µM |  |  | O=C(NO)c1ccc(/C=C/c2ccccc2O)o1 |  |  |  |  |  | inactive | Active | Active |
| 0.55 µM | 63.5 µM |  | 2.69 µM | 1.01 | 8.17 µM | 0.59 µM |  | 0.042 µM | O=C(CCCCCCC(=O)Nc1ccccc1C(=O)NO)Nc1ccccc1 |  |  |  |  |  |  |  |  |
